Molecules are shown by their SMILES. Converted amounts (≈) assume the structure as drawn. Non-standard residues stand in square brackets, D forms with d. Residues, ends and D or L forms follow the SMILES beside them. *: point of attachment. Palmitoyl = CCCCCCCCCCCCCCCC(=O)*; 12Ado = NCCCCCCCCCCCC(=O)O Some results are limits rather than exact numbers.

Series [1] concerns Staphylococcus aureus. The series can be described thus: Antimicrobial activity against Staphylococcus aureus ATCC 25923 by microdilution method. It is filed as functional. In short, it runs like this: (§1)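 Overnight LB cultures were diluted 10,000-fold and used at 2 × 105 to 4 × 10^5 CFU/ml (LB pH 7.4). They were mixed 1:1 with compound in twofold serial dilutions from 0 to 50 μΜ. Plates were incubated overnight at 37°C and read by OD620. The MIC is the concentration giving 100% inhibition. Values are from at least two independent assays run in duplicate.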

Series [2] has as its system Pseudomonas aeruginosa. The series can be described thus: Antimicrobial activity against Pseudomonas aeruginosa ATCC 9027 by microdilution method. It is filed as functional. In short, it runs like this:
as §1

Series [3] deals with Lipid bilayer. As to the kind of experiment: Apparent affinity to phospholipid membrane in cell-free system at low concentration range of 0.16 to 2.5 uM. A digest of the protocol:
(§2)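 Surface plasmon resonance on a POPC-POPG (3:1) small-unilamellar-vesicle bilayer on an L1 chip. Compound was in PBS pH 7.4 at the low series (0.16, 0.31, 0.62, 1.25, 2.5 μM), duplicate injections each. Affinity constants were calculated with a two-step binding model from the average of five duplicated binding curves.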

The test system of series [4] is Lipid bilayer. The series can be described thus: Adhesion affinity to phospholipid membrane in cell-free system at high concentration range of 3.1 to 50 uM. A digest of the protocol: (§3)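 SPR on an L1 chip, with small unilamellar vesicles of POPC-POPG (3:1 molar ratio) as the bilayer. Compound was in PBS pH 7.4 and injected in the high series (3.1, 6.25, 12.5, 25, 50 μM), two injections per concentration. Association and dissociation curves were fitted to a two-step binding model. Constants come from five duplicated curves.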

Series [5] has as its system Lipid bilayer. The series can be described thus: Adhesion affinity to phospholipid membrane in cell-free system at low concentration range of 0.16 to 2.5 uM. In short, it runs like this: as §2
Series [6] is described as follows: Cytotoxicity against human RBC assessed as hemolysis. The note with it: human red blood cells (RBC), read-out: LC50 (the source's name). Type of series: organism-based. In short, it runs like this:
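Human red blood cells at 1% hematocrit incubated 3 h at 37°C with the compound in PBS (50 mM sodium phosphate, 150 mM NaCl, pH 7.4). Value is the concentration giving 50% hemolysis (LC50, μM). Values are rounded up to the nearest half unit, as means ± standard deviations of at least four independent experiments run in duplicate.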

The test system of series [7] is Enterococcus faecalis. As to the kind of experiment: Antimicrobial activity against Enterococcus faecalis ATCC 29212 by microdilution method. Type of series: functional. A digest of the protocol: as §1
(Broth dilution looks for growth in wells or tubes with falling amounts of substance.)

The subject of series [8] is Escherichia coli. The series can be described thus: Antimicrobial activity against Escherichia coli ATCC 35218 by microdilution method. It is filed as functional. In short, it runs like this:
as §1

Series [9] concerns Lipid bilayer. As to the kind of experiment: Apparent affinity to phospholipid membrane in cell-free system at high concentration range of 3.1 to 50 uM. In short, it runs like this:
as §3

Consider `CCCCCC/C=C\CCCCCCCC(=O)N[C@@H](CCCCN)C(=O)N[C@@H](CCCCN)C(=O)NCCCCCCCCCCCC(=O)N[C@@H](CCCCN)C(N)=O`, for which the MBC – broadly, the smallest concentration meeting the test's criterion for killing – in [1] turned out to be 6 µM (≈ 5.01 µg/mL); in [2], 50 µM (≈ 41.8 µg/mL); in series [7], 6 µM (≈ 5.01 µg/mL); in [8] it was 12.5 µM (≈ 10.4 µg/mL). Moreover, the MIC (in general, the smallest concentration in the dilution series that meets the test's criterion for growth inhibition) in series [1] worked out at 3 µM (≈ 2.51 µg/mL); in series [2], 12.5 µM (≈ 10.4 µg/mL); in [8], 6 µM (≈ 5.01 µg/mL). Moreover, the Kapp in series [3] was 1.7 ×10⁷ /M; in series [9], 4.5 ×10⁷ /M. In addition, the K in series [4] worked out at 1.5 ×10⁶ /M; in series [5], 2.1 ×10⁶ /M. The HC50 in series [6] is 8.5 µM.

On to `CCCCCCCCCCCCCCCC(=O)N[C@@H](CCCCN)C(=O)N[C@@H](CCCCN)C(=O)NCCCCCCCCCCCC(=O)N[C@@H](CCCCN)C(N)=O` (Palmitoyl-KK[12Ado]K-NH2), for which the MBC in series [1] is greater than 25 µM; in [2], greater than 50 µM; in series [7], greater than 25 µM; in series [8], greater than 50 µM. Further, the MIC was 6 µM (≈ 5.02 µg/mL) in series [1], greater than 25 µM in [2] and 25 µM (≈ 20.9 µg/mL) in series [8]. Further, the values for the Kapp in [3] and in [9] were 8.3 ×10⁷ /M and 4.3 ×10⁴ /M, respectively. Besides, the K is 4.3 ×10⁵ /M in [4] and 2.2 ×10⁶ /M in series [5]. Also, the HC50 in [6] worked out at 15 µM.
